# Experimental data: ChEMBL document CHEMBL4130411, “Arylthiazole antibiotics targeting intracellular methicillin-resistant Staphylococcus aureus (MRSA) that interfere with bacterial cell wall synthesis” (Eur J Med Chem, 2017)
# Activity calls are given as the source filed them. The calls are words filed in the database; no cut-off is given here.
# Columns and labels:
# [1] = system: Staphylococcus aureus; experiment: Bactericidal activity against vancomycin-resistant Staphylococcus aureus isolate 10 incubated for 20 hrs followed by replating on tryptic soy agar plates and further incubated for 18 hrs by broth microdilution assay; type: functional
# Outline: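 From MIC wells without visible growth, an aliquot was spotted onto Tryptic soy agar and incubated at 37 °C for at least 18 h; MBC = lowest concentration inhibiting 99.9% of bacterial growth.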
# [2] = system: Staphylococcus aureus; experiment: Antibacterial activity against vancomycin-resistant Staphylococcus aureus isolate 10 after 20 hrs by broth microdilution assay; type: functional; conditions: isolate 10, 20 h
# [3] = system: Staphylococcus aureus; experiment: Bactericidal activity against methicillin-resistant Staphylococcus aureus NRS123 (USA400) incubated for 20 hrs followed by replating on tryptic soy agar plates and further incubated for 18 hrs by broth microdilution assay; type: functional
# [4] = system: Staphylococcus aureus; experiment: Antibacterial activity against methicillin-resistant Staphylococcus aureus NRS123 (USA400) after 20 hrs by broth microdilution assay; type: functional
# [5] = system: Staphylococcus aureus; experiment: Antibacterial activity against methicillin-resistant Staphylococcus aureus USA300 NRS384 after 20 hrs by broth microdilution assay; type: functional; conditions: USA300 NRS384, 20 h
# [6] = system: Staphylococcus aureus; experiment: Bactericidal activity against methicillin-resistant Staphylococcus aureus USA300 NRS384 incubated for 20 hrs followed by replating on tryptic soy agar plates and further incubated for 18 hrs by broth microdilution assay; type: functional
# [7] = system: Staphylococcus aureus; experiment: Antibacterial activity against methicillin-resistant Staphylococcus aureus USA200 NRS383 after 20 hrs by broth microdilution assay; type: functional; conditions: USA200 NRS383, 20 h
# [8] = system: Staphylococcus aureus; experiment: Bactericidal activity against methicillin-resistant Staphylococcus aureus USA200 NRS383 incubated for 20 hrs followed by replating on tryptic soy agar plates and further incubated for 18 hrs by broth microdilution assay; type: functional
# [9] = system: Staphylococcus aureus; experiment: Antibacterial activity against methicillin-resistant Staphylococcus aureus USA100 NRS382 after 20 hrs by broth microdilution assay; type: functional; conditions: USA100 NRS382, 20 h
# [10] = system: Staphylococcus aureus; experiment: Bactericidal activity against methicillin-resistant Staphylococcus aureus USA100 NRS382 incubated for 20 hrs followed by replating on tryptic soy agar plates and further incubated for 18 hrs by broth microdilution assay; type: functional
# [11] = system: Staphylococcus aureus; experiment: Antibacterial activity against Staphylococcus aureus RN4220 NRS107 after 20 hrs by broth microdilution assay; type: functional; conditions: RN4220 NRS107, 20 h
# [12] = system: Staphylococcus aureus; experiment: Bactericidal activity against Staphylococcus aureus RN4220 NRS107 incubated for 20 hrs followed by replating on tryptic soy agar plates and further incubated for 18 hrs by broth microdilution assay; type: functional
# [13] = system: Staphylococcus aureus; experiment: Antibacterial activity against vancomycin-resistant Staphylococcus aureus isolate 4 after 20 hrs by broth microdilution assay; type: functional; conditions: isolate 4, 20 h
# [14] = system: Staphylococcus aureus; experiment: Bactericidal activity against vancomycin-resistant Staphylococcus aureus isolate 4 incubated for 20 hrs followed by replating on tryptic soy agar plates and further incubated for 18 hrs by broth microdilution assay; type: functional
# [15] = system: Bacillus subtilis; experiment: Inhibition of cell wall biosynthesis in Bacillus subtilis assessed as induction of large bulges formation at 1.875 ug/ml incubated for 2 hrs by FM-4-64 staining based assay; type: functional, organism-based
# Outline: (§1)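 B. subtilis grown in LB at 37 °C to OD600 ~0.2, then treated with or without the osmotic stabiliser MSM for 2 h; stained with FM 4-64 (1 µg/mL, membranes), DAPI (1 µg/mL, DNA) and SYTOX Green (1 µg/mL, lysis); imaged by deconvolution fluorescence microscopy.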
# [16] = system: Bacillus subtilis; experiment: Inhibition of cell wall biosynthesis in Bacillus subtilis assessed as induction of formation of misshapen cells at 1.875 ug/ml incubated for 2 hrs by FM-4-64 staining based assay; type: functional, organism-based; outline: as §1
# [17] = Intrinsic clearance in human liver microsomes in presence of NADPH by LC-MS/MS analysis; type: ADME, microsome; conditions: read-out: CLH
# Outline: (§2)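 Human liver microsomal protein was incubated in duplicate at 37 °C in 100 mM potassium phosphate, 2 mM NADPH, 3 mM MgCl2, pH 7.4. Samples were taken at 0, 10, 20, 40 and 60 min and stopped with ice-cold methanol containing an internal standard. Half-life was derived from depletion. CLint = ln(2)/(T1/2 × microsomal protein concentration).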
# [18] = Half life in human liver microsomes in presence of NADPH by LC-MS/MS analysis; type: ADME, microsome; conditions: liver microsomes; outline: as §2
# [19] = Half life in human liver microsomes in absence of NADPH by LC-MS/MS analysis; type: ADME, microsome
# Outline: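 Human liver microsomes were incubated in duplicate at 37 °C in 100 mM potassium phosphate with 3 mM MgCl2, pH 7.4, without NADPH to detect NADPH-free degradation. Aliquots were taken at 0, 10, 20, 40 and 60 min and quenched in ice-cold methanol containing an internal standard, then held at least 10 min at -20 °C before water was added. Half-life was taken from compound depletion.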
# [20] = system: Bacillus subtilis; experiment: Inhibition of cell wall biosynthesis in Bacillus subtilis assessed as induction of large bulges formation at 37.5 ug/ml incubated for 2 hrs by FM-4-64 staining based assay; type: functional, organism-based
# Outline: (§3)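 B. subtilis was grown in LB at 37 °C to OD600 ~0.2, then treated for 2 h with or without the osmotic stabiliser MSM. Cells were stained with FM 4-64 (1 µg/mL, membranes), DAPI (1 µg/mL, DNA) and SYTOX Green (1 µg/mL, lysis). Morphology was scored by deconvolution fluorescence microscopy against untreated cells.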
# [21] = system: Bacillus subtilis; experiment: Inhibition of cell wall biosynthesis in Bacillus subtilis assessed as induction of formation of misshapen cells at 37.5 ug/ml incubated for 2 hrs by FM-4-64 staining based assay; type: functional, organism-based; outline: as §3
# [22] = system: Staphylococcus aureus; experiment: Antibacterial activity against methicillin-resistant Staphylococcus aureus USA300 NRS384 infected in Caenorhabditis elegans AU37 assessed as reduction in bacterial burden at 20 ug/ml after 18 hrs by microscopic analysis; type: functional
# [23] = system: Staphylococcus aureus; experiment: Bactericidal activity against methicillin-resistant Staphylococcus aureus NRS123 (USA400) assessed as time required for complete bacterial elimination after 24 hrs by time-kill assay; type: functional
# [24] = system: Staphylococcus aureus; experiment: Inhibition of cell wall synthesis in Staphylococcus aureus RN4220 NRS107 assessed as UDP-N-acetylmuramyl pentapeptide formation at 10 times MIC incubated for 30 mins by HPLC-MS analysis; type: functional, organism-based
# [25] = system: Staphylococcus aureus; experiment: Antibacterial activity against methicillin-resistant Staphylococcus aureus NRS123 (USA400) infected in mouse J774 cells assessed as reduction in bacterial colony forming units at 16 ug/ml after 24 hrs relative to control; type: functional
# Outline: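 J774 macrophages in DMEM + 10% FBS, 37 °C, 5% CO2, infected with USA400 at MOI ~100:1; after 1 h, gentamicin (50 µg/mL) wash; agent at 16 µg/mL in triplicate; at time point, gentamicin wash, lysis in 0.1% Triton X-100, serial dilution, TSA plating 18-22 h at 37 °C; % CFU/mL reduction versus untreated; t-test.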
Structure (SMILES),MBC [1] [µg/mL],MIC [2] [µg/mL],MBC [3] [µg/mL],MIC [4] [µg/mL],MIC [5] [µg/mL],MBC [6] [µg/mL],MBC [8] [µg/mL],MBC [10] [µg/mL],MBC [12] [µg/mL],other results
Cc1nc(-c2ccc(-c3ccccc3)cc2)sc1-c1cnc(N)s1,> 64,> 64,> 64,> 64,> 64,> 64,–,–,–,–
Cc1nc(-c2ccc3ccccc3c2)sc1-c1cnc(-c2cccnc2)s1,16,16,> 64,16,16,64,> 64,> 64,–,MIC [7]: 8 µg/mL; MIC [9]: 8 µg/mL
CCCCc1ccc(-c2nc(C)c(-c3cnc(NN)s3)s2)cc1,> 64,> 64,16,16,16,16,–,–,32,MIC [11]: 16 µg/mL
Cc1nc(-c2ccc(-c3ccccc3)cc2)sc1-c1cnc(-c2cccnc2)s1,16,16,> 64,16,16,64,> 64,> 64,–,MIC [7]: 8 µg/mL; MIC [9]: 8 µg/mL
CCCCc1ccc(-c2nc(C)c(-c3cnc(-c4cccnc4)s3)s2)cc1,> 64,> 64,16,16,16,16,–,–,32,MIC [11]: 16 µg/mL; MIC [13]: > 64 µg/mL; MBC [14]: > 64 µg/mL
CCCCc1ccc(-c2nc(C)c(-c3cnc(N)s3)s2)cc1,> 64,> 64,> 64,> 64,> 64,> 64,–,–,–,–
CCCCc1ccc(-c2nc(C)c(-c3cnc(NC(=N)N)s3)s2)cc1,8,8,16,16,16,16,–,–,32,MIC [11]: 16 µg/mL; MIC [13]: 8 µg/mL; MBC [14]: 8 µg/mL
Cc1nc(-c2ccc3ccccc3c2)sc1-c1cnc(NN)s1,16,16,> 64,16,16,64,> 64,> 64,–,MIC [7]: 8 µg/mL; MIC [9]: 8 µg/mL
Cc1nc(-c2ccc3ccccc3c2)sc1-c1cnc(N)s1,> 64,> 64,> 64,> 64,> 64,> 64,–,–,–,–
Cc1onc(-c2ccccc2)c1C(=O)N[C@@H]1C(=O)N2[C@@H]1SC(C)(C)[C@@H]2C(=O)O,–,–,–,–,–,–,–,–,–,inhibition [15]: Active; inhibition [16]: Active
CCCCc1ccc(-c2nc(C)c(/C(C)=N/NC(=N)N)s2)cc1,–,–,–,–,–,–,–,–,–,microsomal CLint [17]: 80.3 µL/min/mg; half-life [18]: 28.8 min; t1/2 [19]: > 240 min
N[C@@H]1CONC1=O,–,–,–,–,–,–,–,–,–,inhibition [20]: Active; inhibition [21]: Active
Cc1nc(-c2ccc(-c3ccccc3)cc2)sc1-c1cnc(NC(=N)N)s1,8,8,16,16,8,16,–,–,32,MIC [11]: 16 µg/mL; MIC [13]: 8 µg/mL; MBC [14]: 8 µg/mL
CN[C@H](CC(C)C)C(=O)N[C@H]1C(=O)N[C@@H](CC(N)=O)C(=O)N[C@H]2C(=O)N[C@H]3C(=O)N[C@H](C(=O)N[C@H](C(=O)O)c4cc(O)cc(O)c4-c4cc3ccc4O)[C@H](O)c3ccc(c(Cl)c3)Oc3cc2cc(c3O[C@@H]2O[C@H](CO)[C@@H](O)[C@H](O)[C@H]2O[C@H]2C[C@](C)(N)[C@H](O)[C@H](C)O2)Oc2ccc(cc2Cl)[C@H]1O [VANCOMYCIN],> 512,≥ 512,–,–,–,–,–,–,–,Activity [22]: inactive; Time [23]: 24 h; MIC [13]: > 512 µg/mL; inhibition [24]: Active; Activity [25]: inactive
Cc1nc(-c2ccc(-c3ccccc3)cc2)sc1-c1cnc(NN)s1,16,16,> 64,16,16,64,> 64,> 64,–,MIC [7]: 8 µg/mL; MIC [9]: 8 µg/mL
CC(=O)NC[C@H]1CN(c2ccc(N3CCOCC3)c(F)c2)C(=O)O1 [LINEZOLID],16,–,32,–,–,16,32,16,32,MBC [14]: 8 µg/mL
